Assay results reported in ChEMBL document CHEMBL3232894, “Discovery of AMG 925, a FLT3 and CDK4 dual kinase inhibitor with preferential affinity for the activated state of FLT3” (J Med Chem, 2014).
pIC50, pKd: −log10 of the molar value. Activity calls are given as the source filed them. The rule behind the calls is not given here.

Columns and labels:
[1] = target: T1, Receptor-type tyrosine-protein kinase FLT3 (Homo sapiens, UniProt P36888); experiment: Inhibition of GST-fused human FLT3 cytoplasmic domain (amino acids 564 to 993) using Ulight-JAK1 as substrate after 1 hr by TR-FRET assay
T1 sequence (P36888 whole entry): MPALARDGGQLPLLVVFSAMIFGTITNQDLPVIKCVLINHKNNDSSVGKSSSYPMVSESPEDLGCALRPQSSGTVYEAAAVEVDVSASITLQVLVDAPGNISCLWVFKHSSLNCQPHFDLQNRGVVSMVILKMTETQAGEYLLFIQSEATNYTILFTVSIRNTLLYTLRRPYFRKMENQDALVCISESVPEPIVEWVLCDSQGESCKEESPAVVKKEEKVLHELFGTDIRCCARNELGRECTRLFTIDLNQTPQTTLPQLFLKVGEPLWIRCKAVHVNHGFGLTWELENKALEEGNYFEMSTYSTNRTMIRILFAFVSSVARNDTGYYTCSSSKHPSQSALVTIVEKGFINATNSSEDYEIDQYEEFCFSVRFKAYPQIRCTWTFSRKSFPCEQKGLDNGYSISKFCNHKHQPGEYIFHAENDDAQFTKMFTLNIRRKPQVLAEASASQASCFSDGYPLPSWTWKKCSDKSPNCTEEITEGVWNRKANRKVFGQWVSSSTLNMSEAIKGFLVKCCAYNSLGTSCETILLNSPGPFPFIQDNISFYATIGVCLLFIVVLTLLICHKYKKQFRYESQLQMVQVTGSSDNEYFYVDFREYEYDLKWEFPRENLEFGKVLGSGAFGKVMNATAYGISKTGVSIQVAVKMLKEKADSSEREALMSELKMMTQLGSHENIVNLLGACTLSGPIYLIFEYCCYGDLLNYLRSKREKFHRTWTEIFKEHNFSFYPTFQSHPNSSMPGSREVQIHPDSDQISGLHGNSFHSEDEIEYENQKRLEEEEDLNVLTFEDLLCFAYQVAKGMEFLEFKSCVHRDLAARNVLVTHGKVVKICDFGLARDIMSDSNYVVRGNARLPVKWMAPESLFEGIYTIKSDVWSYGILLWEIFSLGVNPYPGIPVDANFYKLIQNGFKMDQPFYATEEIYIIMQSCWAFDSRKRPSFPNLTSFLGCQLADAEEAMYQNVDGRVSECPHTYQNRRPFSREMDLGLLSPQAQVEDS

MOLM-13 [2] = experiment: Antiproliferative activity against human MOLM13 cells harboring FLT3 ITD mutant assessed as incorporation of [3H]thymidine into DNA after 72 hrs by beta-plate counting analysis; assay type: functional, cell-based
[3] = Antiproliferative activity against Rb-negative human MDA-MB-436 cells assessed as incorporation of [3H]thymidine into DNA after 72 hrs by beta-plate counting analysis; assay type: functional
[4] = Clearance in iv dosed rat; assay type: ADME, organism-based; conditions: in vivo
Summary of the method: (§1)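 Intravenous and oral (gavage, solution) PK in rat, dog and cynomolgus monkey. The rat vehicle for both routes was water/acetate/tween at pH 4, 96/3/1 (v/v/v). Dog and monkey iv doses used 40% PG aqueous solution at pH 2, and their oral doses used 20% captisol aqueous solution.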

[5] = Oral bioavailability in rat; assay type: ADME, organism-based; conditions: in vivo; summary of the method: as §1
[6] = target: T1, Receptor-type tyrosine-protein kinase FLT3; experiment: Binding affinity to wild type FLT3 (unknown origin)
[7] = target: Receptor-type tyrosine-protein kinase FLT3 (Homo sapiens, UniProt P36888, D835H); experiment: Binding affinity to FLT3 D835H mutant (unknown origin)
U-937 [8] = experiment: Antiproliferative activity against human U937 cells assessed as incorporation of [3H]thymidine into DNA after 72 hrs by beta-plate counting analysis
U-937 [9] = experiment: Induction of apoptosis in human U937 cells harboring wild type FLT3 at 1 uM after 48 hrs by Annexin V/Sytox Green staining based flow cytometry; assay type: functional
Summary of the method: (§2)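 MOLM13, sorafenib-resistant MOLM13 and U937 cells were each exposed to compound at 1 μM for 48 h. Cells were then stained with Annexin V/Sytox Green and analysed by flow cytometry. Readout is apoptotic cells as a percentage of all cells analysed.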

MOLM-13 [10] = experiment: Induction of apoptosis in sorafenib-resistant human MOLM13 cells harboring FLT3 ITD+D835Y mutant at 1 uM after 48 hrs by Annexin V/Sytox Green staining based flow cytometry; assay type: functional; summary of the method: as §2
[11] = Clearance in iv dosed dog; assay type: ADME, organism-based, Canis lupus familiaris; conditions: in vivo; summary of the method: as §1
[12] = Volume of distribution at steady state in iv dosed dog; assay type: ADME, organism-based, Canis lupus familiaris; conditions: in vivo, read-out: Vdss; summary of the method: as §1
[13] = Elimination half-life in iv dosed dog; assay type: ADME, organism-based, Canis lupus familiaris; conditions: in vivo, read-out: beta t1/2 (converted); summary of the method: as §1
[14] = Volume of distribution at steady state in iv dosed cynomolgus monkey; assay type: ADME, organism-based, Macaca fascicularis; conditions: in vivo, read-out: Vdss; summary of the method: as §1
MOLM-13 [15] = experiment: Antitumor activity against human MOLM13 cells xenografted in po dosed CrTac:NCR-Foxn1nu (NCR) nude mouse assessed as tumor growth inhibition administered qd for 8 days; assay type: functional
Summary of the method: (§3)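 Oral dosing once daily, day 5 to day 13, in NCR nude mice bearing established subcutaneous human MOLM13 AML xenografts, at 25, 50, 75 and 150 mg/kg against a vehicle group. Tumor growth inhibition read on day 14. AUC comes from terminal PK on plasma collected after the final dose.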

MOLM-13 [16] = experiment: Antitumor activity against human MOLM13 cells xenografted in CrTac:NCR-Foxn1nu (NCR) nude mouse assessed as tumor growth inhibition at 150 mg/kg, po administered qd for 8 days; assay type: functional; conditions: MOLM-13, 192 h, read-out: TGI; summary of the method: as §3
[17] = AUC in po dosed CrTac:NCR-Foxn1nu (NCR) nude mouse xenografted with human MOLM13 cells administered qd for 8 days; assay type: ADME, organism-based, MOLM-13; conditions: in vivo; summary of the method: as §3
Tumour [18] = experiment: Decrease in Rb phosphorylation at Ser780 in tumor of CrTac:NCR-Foxn1nu (NCR) nude mouse xenografted with human MOLM13 cells at 50 to 150 mg/kg, po after 3 to 24 hrs; assay type: functional, organism-based; conditions: Neoplasm, MOLM-13
Summary of the method: (§4)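 MOLM13 tumor-bearing mice received a single oral dose of 50, 75 or 150 mg/kg. Tumors were harvested at 3, 6 and 24 h, and lysates were assayed for pSTAT5 and pRb. Unbound plasma levels were measured at the same time points. Results are mean ± SEM, n = 3 per group and n = 6 for vehicle.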

Tumour [19] = experiment: Decrease in STAT5 phosphorylation at Tyr694 in tumor of CrTac:NCR-Foxn1nu (NCR) nude mouse xenografted with human MOLM13 cells at 50 to 150 mg/kg, po after 3 to 24 hrs; assay type: functional, organism-based; conditions: Neoplasm, MOLM-13; summary of the method: as §4
Mus musculus = experiment: Toxicity in po dosed CrTac:NCR-Foxn1nu (NCR) nude mouse xenografted with human MOLM13 cells administered qd for 8 days; assay type: organism-based, MOLM-13; conditions: in vivo, 192 h
Summary of the method: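 Body weight tracked throughout the 8-day once-daily oral study in NCR nude mice carrying MOLM13 xenografts. Doses were 25, 50, 75 and 150 mg/kg, with a vehicle control.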

[20] = target: Cyclin-dependent kinase 4 (Homo sapiens, UniProt P11802); experiment: Inhibition of CDK4 in human COLO205 cells assessed as inhibition of Rb phosphorylation at Ser780 after 24 hrs
COLO 205 = experiment: Antiproliferative activity against Rb-positive human COLO205 cells assessed as incorporation of [14C]thymidine into DNA after 72 hrs by beta-plate counting analysis

Chain of Cyclin-dependent kinase 4 (P11802 whole entry): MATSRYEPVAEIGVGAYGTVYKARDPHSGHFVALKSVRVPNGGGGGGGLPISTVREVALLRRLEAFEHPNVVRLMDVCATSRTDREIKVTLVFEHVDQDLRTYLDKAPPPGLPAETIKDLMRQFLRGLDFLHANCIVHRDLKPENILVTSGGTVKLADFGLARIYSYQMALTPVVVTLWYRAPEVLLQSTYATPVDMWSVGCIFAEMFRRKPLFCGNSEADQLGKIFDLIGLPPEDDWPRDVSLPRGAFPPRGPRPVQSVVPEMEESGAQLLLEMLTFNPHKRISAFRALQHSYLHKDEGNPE

pIC50 [1]: 9.00
pIC50 (MOLM-13 [2]): 7.72
clearance [4]: 6.5 mL/min/kg
bioavailability [5]: 75%
pKd [6]: 8.40
pKd [7]: 9.00
pIC50 (U-937 [8]): 7.28
clearance [11]: 23.5 mL/min/kg
Vd [12]: 2.6 L/kg
half-life [13]: 4.1 h
Vd [14]: 3.2 L/kg
AUC at 192 h [17]: 28 µM·h
pIC50 [20]: 7.64
pIC50 (COLO 205): 7.26
SMILES: C[C@H]1CC[C@H](n2c3cnccc3c3cnc(Nc4ccc5c(n4)CCN(C(=O)CO)C5)nc32)CC1
pIC50 [3]: 5.42
Activity (U-937 [9]): 23.68%
Activity (MOLM-13 [10]): 70.86%
TGI (MOLM-13 [15]): Dose-dependent effect
ED50 (MOLM-13 [15]; MOLM-13, po, 192 h): 22 mg/kg
inhibition in vivo at 150 mg/kg (MOLM-13 [16]): 100%
inhibition (Tumour [18]): Active
inhibition (Tumour [19]): Active
Activity (Mus musculus): Non-toxic
